Laboratory results published in ChEMBL document CHEMBL3580634, “Discovery of a high affinity and selective pyridine analog as a potential positron emission tomography imaging agent for cannabinoid type 2 receptor” (J Med Chem, 2015).

What was measured:
Cannabinoid receptor 2 [1] = target: Cannabinoid receptor 2 (Mus musculus, UniProt P47936); assay: Displacement of [3H]CP-55,940 from mouse CB2 receptor expressed in CHO cell membranes
Summary of the method: (§1)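 Membranes from CHO cells expressing human or murine CB2 were incubated with [3H]CP-55,940 in 50 mM Tris, 5 mM MgCl2, 2.5 mM EGTA, 0.1% fatty-acid-free BSA, pH 7.4, 1 h at 30 °C with shaking. Reaction stopped by filtration through PEI-coated GF/B. Ki from nonlinear regression using saturation-derived Kd. Ten concentrations in triplicate.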

Cannabinoid receptor 1 = Cannabinoid receptor 1 (Homo sapiens, UniProt P21554); assay: Activity at human CB1 receptor expressed in CHO cells assessed as cAMP accumulation incubated for 30 mins by time-resolved FRET assay; assay type: functional, cell-based
Summary of the method: (§2)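 CHO cells expressing human CB1 or CB2 were seeded 1 day before in DMEM/HT supplement/10% FCS. Medium was replaced with Krebs Ringer bicarbonate buffer containing 1 mM IBMX, 30 min at 30 °C, then compound added for 30 min at 30 °C. cAMP was read by time-resolved FRET (cAMP-Nano-TRF kit) against a standard curve from 10 μM to 0.13 nM. Ten concentrations in triplicate, single experiment.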

Cannabinoid receptor 2 [2] = target: T1, Cannabinoid receptor 2 (Homo sapiens, UniProt P34972); assay: Displacement of [3H]CP-55,940 from human CB2 receptor expressed in CHO cell membranes; summary of the method: as §1
CHO = assay: Selectivity index, ratio of EC50 for human CB1 receptor expressed in CHO cells to EC50 for human CB2 receptor expressed in CHO cells; assay type: cell-based
Cannabinoid receptor 2 [3] = target: T1, Cannabinoid receptor 2; assay: Activity at human CB2 receptor expressed in CHO cells assessed as cAMP accumulation incubated for 30 mins by time-resolved FRET assay; assay type: functional, cell-based; summary of the method: as §2
[4] = Lipophilicity, log D of the compound in n-octanol/phosphate buffer pH 7.4 by shake flask method; assay type: physicochemical
[5] = Lipophilicity, log D of the radio-labeled compound in n-octanol/phosphate buffer pH 7.4 by shake flask method; assay type: physicochemical
Summary of the method: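 Formulated radiotracer (8 MBq) was added to n-octanol and phosphate buffer pH 7.4, each presaturated with the other, shaken 15 min and centrifuged 5000g 5 min. Radioactivity in both phases was gamma-counted and D taken as their ratio; n = 5.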

[6] = Biodistribution in Wistar rat plasma assessed as intact parent tracer level at 48 MBq, iv measured after 10 mins by radio-TLC method; assay type: ADME, organism-based; conditions: read-out: Drug uptake
Summary of the method: (§3)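 After iv tracer, rat plasma was taken at 5, 10 and 20 min. Urine and brain were collected at 20 min sacrifice. Plasma was separated at 5000g, 5 min, 4 °C. Proteins in plasma, urine and PBS brain homogenate were precipitated with cold acetonitrile and centrifuged. Supernatants were run by radio-TLC in hexane/EtOAc (1:1), reported as % of total activity.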

[7] = Drug metabolism in Wistar rat urine assessed as hydrophilic radio-metabolites level at 48 MBq, iv measured after 5 to 20 mins by radio-TLC method; assay type: ADME, organism-based; conditions: in vivo; summary of the method: as §3
Plasma = assay: Stability in human plasma assessed as compound degradation at 4 MBq at 37 degC […] by radio-TLC method; assay type: ADME, cell-free; conditions: 40 min
Spleen [8] = assay: Biodistribution in Wistar rat spleen at 11 to 18 MBq, iv measured during first 10 mins by PET/CT imaging method; assay type: ADME, organism-based; conditions: in vivo
Summary of the method: (§4)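 Isoflurane-anaesthetized male Wistar rats received 11–18 MBq (0.06–0.09 nmol) tracer via tail vein. Dynamic PET ran 60 min from injection, then CT. For displacement, 1.5 mg/kg blocker was given iv 10 min after tracer; 2 rats per condition. Temperature held at 37 °C. Reconstruction by 2D-OSEM without attenuation correction. Uptake given as SUV.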

[9] = Stability in mouse plasma assessed as intact compound remaining at 4 MBq at 37 degC incubated for 5 to 20 mins by radio-TLC method; assay type: ADME, cell-free; conditions: read-out: Stability
Summary of the method: (§5)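 Mouse, rat or human plasma was incubated with formulated radiotracer (4 MBq) at 37 °C with shaking. Aliquots taken at 5, 10, 15 and 20 min were quenched with ice-cold acetonitrile and centrifuged. Supernatant was analysed by radio-TLC in hexane/EtOAc (1:1).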

Liver = assay: Biodistribution in Wistar rat liver at 6 to 10 MBq, iv measured after 15 mins by gamma counting method; assay type: ADME, organism-based; conditions: in vivo, 0.25 h
Summary of the method: (§6)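 Male Wistar rats (5 weeks old) received 6–10 MBq (0.03–0.05 nmol) tracer via tail vein. For blocking, 1.5 mg/kg blocker was given iv shortly before the tracer (n = 3). Rats were decapitated under isoflurane at 15 min pi. Organs were weighed and gamma-counted, expressed as normalized %ID/g tissue (per 1 kg body weight). One baseline animal was excluded for paravenous injection.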

Spleen [10] = assay: Biodistribution in mouse spleen at 0.2 nM incubated for 15 mins by autoradiography; assay type: ADME; conditions: 0.25 h, 0.0002 µM
Summary of the method: (§7)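 Mouse or rat spleen cryosections (20 μm) were thawed on ice and preconditioned in 50 mM Tris/HCl, 5% BSA, pH 7.4, then incubated 15 min at rt with 0.2 nM radioligand, alone or with 5 μM blocker. Washed in Tris/HCl with 1% BSA and 5% EtOH (2 × 2 min) and water on ice, then exposed 30 min to phosphor imager plates.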

Spleen [11] = assay: Biodistribution in mouse spleen at 0.2 nM incubated for 15 mins in presence of 5 uM CB2 ligand GW405833 by autoradiography; assay type: ADME; conditions: 0.25 h, 0.0002 µM; summary of the method: as §7
Brain [12] = assay: Biodistribution in Wistar rat brain at 48 MBq, iv measured after 20 mins by radio-TLC method; assay type: ADME, organism-based; conditions: in vivo
Brain [13] = assay: Biodistribution in Wistar rat brain at 6 to 10 MBq, iv measured after 15 mins by gamma counting method; assay type: ADME, organism-based; conditions: in vivo, 0.25 h; summary of the method: as §6
[14] = Stability in rat plasma assessed as intact compound remaining at 4 MBq at 37 degC incubated for 5 to 20 mins by radio-TLC method; assay type: ADME, cell-free; conditions: read-out: Stability; summary of the method: as §5
Spleen [15] = assay: Biodistribution in rat spleen at 0.2 nM incubated for 15 mins by autoradiography; assay type: ADME; conditions: 0.25 h, 0.0002 µM; summary of the method: as §7
Spleen [16] = assay: Biodistribution in Wistar rat spleen at 11 to 18 MBq, iv treated with 1.5 mg/kg CB2 ligand GW405833 injected 10 mins after compound dosing and measured 15 mins after GW405833 dosing by PET/CT imaging method; assay type: ADME, organism-based; conditions: in vivo, 0.25 h; summary of the method: as §4
[17] = Biodistribution in Wistar rat plasma assessed as intact parent tracer level at 48 MBq, iv measured after 20 mins by radio-TLC method; assay type: ADME, organism-based; conditions: read-out: Drug uptake; summary of the method: as §3
Spleen [18] = assay: Biodistribution in Wistar rat spleen at 11 to 18 MBq, iv treated with 1.5 mg/kg CB2 ligand GW405833 injected 10 mins after compound dosing by PET/CT imaging method; assay type: ADME, organism-based; conditions: in vivo; summary of the method: as §4
Spleen [19] = assay: Biodistribution in Wistar rat spleen at 6 to 10 MBq, iv treated with 1.5 mg/kg CB2 ligand GW405833 injected 1 mins after compound dosing by gamma counting method; assay type: ADME, organism-based; conditions: in vivo
Brain [20] = assay: Biodistribution in brain of mouse model of LPS-induced neuroinflammation at 10 to 27 MBq, iv treated with 10 mg/kg LPS 5 days before PET scan by PET imaging method; assay type: ADME, organism-based; conditions: in vivo, 120 h
Summary of the method: (§8)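 Male CD-1 mice got 10 mg/kg LPS (E. coli O111:B4) or saline ip 5 days before PET. Under isoflurane, 10–27 MBq tracer was injected via tail vein, with 60 min PET then CT. For blocking, 2.0 mg/kg blocker or vehicle was given sc 30 min before tracer. Whole-brain ROI was taken on an MRI T2 template, expressed as SUV; n = 2 per condition.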

Spleen [21] = assay: Biodistribution in Wistar rat spleen at 11 to 18 MBq, iv measured after 10 mins by PET/CT imaging method; assay type: ADME, organism-based; conditions: in vivo; summary of the method: as §4
Spleen [22] = assay: Biodistribution in rat spleen at 0.2 nM incubated for 15 mins in presence of 5 uM CB2 ligand GW405833 by autoradiography; assay type: ADME; conditions: 0.25 h, 0.0002 µM; summary of the method: as §7
Small intestine = assay: Biodistribution in Wistar rat small intestine at 6 to 10 MBq, iv measured after 15 mins by gamma counting method; assay type: ADME, organism-based; conditions: in vivo, 0.25 h; summary of the method: as §6
[23] = Biodistribution in Wistar rat plasma assessed as intact parent tracer level at 48 MBq, iv measured after 5 mins by radio-TLC method; assay type: ADME, organism-based; conditions: read-out: Drug uptake; summary of the method: as §3
Brain [24] = assay: Biodistribution in brain of mouse model of LPS-induced neuroinflammation at 10 to 27 MBq, iv treated with 2 mg/kg CB2 ligand GW405833 injected 30 mins before PECT acquisition by PET imaging method; assay type: ADME, organism-based; conditions: in vivo, 0.5 h; summary of the method: as §8

Cannabinoid receptor 2 (Mus musculus, UniProt P47936), sequence (P47936 whole entry): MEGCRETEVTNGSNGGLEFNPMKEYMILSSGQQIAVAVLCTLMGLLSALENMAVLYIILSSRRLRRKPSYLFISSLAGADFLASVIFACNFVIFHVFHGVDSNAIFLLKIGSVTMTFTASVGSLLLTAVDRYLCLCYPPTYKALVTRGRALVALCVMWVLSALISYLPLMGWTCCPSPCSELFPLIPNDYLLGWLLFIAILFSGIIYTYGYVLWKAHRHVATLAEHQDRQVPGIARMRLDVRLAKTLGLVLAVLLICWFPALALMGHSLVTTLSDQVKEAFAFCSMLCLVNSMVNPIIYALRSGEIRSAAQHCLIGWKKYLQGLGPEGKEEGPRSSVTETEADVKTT
Cannabinoid receptor 1, sequence (P21554 whole entry, looked up): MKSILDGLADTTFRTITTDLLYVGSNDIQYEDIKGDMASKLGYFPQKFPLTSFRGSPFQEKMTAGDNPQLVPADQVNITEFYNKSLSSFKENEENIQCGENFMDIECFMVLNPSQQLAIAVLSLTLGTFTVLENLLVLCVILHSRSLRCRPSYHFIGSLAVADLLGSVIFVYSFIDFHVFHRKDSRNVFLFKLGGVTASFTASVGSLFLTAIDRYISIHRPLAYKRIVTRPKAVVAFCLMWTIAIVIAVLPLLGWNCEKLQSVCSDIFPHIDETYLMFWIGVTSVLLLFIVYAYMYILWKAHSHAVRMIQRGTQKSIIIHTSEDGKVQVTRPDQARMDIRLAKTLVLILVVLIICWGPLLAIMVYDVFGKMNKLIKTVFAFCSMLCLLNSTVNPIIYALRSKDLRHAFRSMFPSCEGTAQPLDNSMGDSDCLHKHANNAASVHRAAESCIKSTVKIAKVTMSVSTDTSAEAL
T1 sequence (P34972 whole entry): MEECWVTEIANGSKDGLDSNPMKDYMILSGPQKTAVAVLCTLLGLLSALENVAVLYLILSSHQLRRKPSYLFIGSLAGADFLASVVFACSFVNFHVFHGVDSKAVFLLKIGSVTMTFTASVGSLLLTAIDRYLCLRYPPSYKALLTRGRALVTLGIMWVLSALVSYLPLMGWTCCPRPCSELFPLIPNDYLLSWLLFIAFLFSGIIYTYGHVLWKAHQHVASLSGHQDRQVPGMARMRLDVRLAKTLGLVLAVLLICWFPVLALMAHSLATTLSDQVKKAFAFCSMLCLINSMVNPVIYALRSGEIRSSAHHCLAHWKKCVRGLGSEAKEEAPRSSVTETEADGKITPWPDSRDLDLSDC

SMILES: CC(C)(Cc1nnc(-c2ccc(F)cc2)o1)NC(=O)c1ccc(C2CCCC2)c(OCC2CC2)n1
- Ki (Cannabinoid receptor 2 [1]): 403 nM
- EC50 (Cannabinoid receptor 1): > 10000 nM
- Ki (Cannabinoid receptor 2 [2]): 416 nM

SMILES: CCOC(=O)C(CC)(CC)NC(=O)c1ccc(N2CC(OC)C2)c(OCC2CC2)n1
- Ratio EC50 (CHO): > 1000
- Ratio EC50 (CHO; tested as the 11C-labelled form): 150
- Ki (Cannabinoid receptor 2 [1]): 1.8 nM
- EC50 (Cannabinoid receptor 1): > 10000 nM
- Ki (Cannabinoid receptor 2 [2]): 2.5 nM
- EC50 (Cannabinoid receptor 2 [3]): 4.4 nM

SMILES: CCC(CC)(NC(=O)c1ccc(N2CC(OC)C2)c(OCC2CC2)n1)C(=O)NCCCF
- Ki (Cannabinoid receptor 2 [1]): 5260 nM
- EC50 (Cannabinoid receptor 1): > 10000 nM
- logD [4]: 3.67
- Ki (Cannabinoid receptor 2 [2]): 2060 nM

SMILES: CC(C)(NC(=O)c1ccc(N2CC(F)(F)C2)c(OCC2CC2)n1)c1nnc(-c2cccnc2)o1
- Ki (Cannabinoid receptor 2 [1]): > 10000 nM
- EC50 (Cannabinoid receptor 1): > 10000 nM
- Ki (Cannabinoid receptor 2 [2]): > 10000 nM
- EC50 (Cannabinoid receptor 2 [3]): 396 nM

SMILES: COC1CN(c2ccc(C(=O)NC3(CC(N)=O)COC3)nc2OCC2CC2)C1
- Ki (Cannabinoid receptor 2 [1]): 3110 nM
- EC50 (Cannabinoid receptor 1): > 10000 nM
- logD [4]: 1.7
- Ki (Cannabinoid receptor 2 [2]): 1020 nM

SMILES: CCOCCOCC(C)(C)c1cc(NC(=O)c2ccc(C3CCCC3)c(OCC3CC3)n2)on1
- Ki (Cannabinoid receptor 2 [1]): 11.7 nM
- EC50 (Cannabinoid receptor 1): > 10000 nM
- Ki (Cannabinoid receptor 2 [2]): 264 nM

SMILES: CC(C)(NC(=O)c1ccc(N2CC(F)(F)C2)c(OCC2CC2)n1)c1nnc(-c2ccccc2)o1
- Ki (Cannabinoid receptor 2 [1]): > 10000 nM
- EC50 (Cannabinoid receptor 1): > 10000 nM
- Ki (Cannabinoid receptor 2 [2]): 3960 nM
- EC50 (Cannabinoid receptor 2 [3]): > 10000 nM

SMILES: CCC(CC)(NC(=O)c1ccc(N2CC(OC)C2)c(OCC2CC2)n1)C(=O)NC
- Ki (Cannabinoid receptor 2 [1]): 60.4 nM
- EC50 (Cannabinoid receptor 1): > 10000 nM
- logD [4]: 3.18
- Ki (Cannabinoid receptor 2 [2]): 170 nM

SMILES: CCC(CC)(NC(=O)c1ccc(N2CC(F)(F)C2)c(OCC2CC2)n1)C(=O)NC
- Ki (Cannabinoid receptor 2 [1]): 245 nM
- EC50 (Cannabinoid receptor 1): > 10000 nM
- logD [4]: 3.76
- Ki (Cannabinoid receptor 2 [2]): 179 nM
- EC50 (Cannabinoid receptor 2 [3]): 4.3 nM

SMILES: CCOC(=O)C(CC)(CC)NC(=O)c1ccc(N2CC(O[11CH3])C2)c(OCC2CC2)n1
- logD [5]: 1.94
- remaining at 10 min [6]: 37%
- Drug metabolism [7]: metabolite_detected
- Stability (Plasma): Stable
- Drug uptake (Spleen [8]): Active
- remaining at 4 MBq [9]: 84%
- Drug uptake (Liver): Active
- Drug uptake (Spleen [10]): Active
- Drug uptake (Spleen [11]): Not Active
- Drug uptake (Brain [12]): Not Active
- logD [4]: 1.94
- Drug uptake (Brain [13]): Not Active
- remaining at 4 MBq [14]: 86%
- Drug uptake (Spleen [15]): Active
- Drug uptake (Spleen [16]): Not Active
- remaining at 20 min [17]: 21%
- Drug uptake (Spleen [18]): Not Active
- Drug uptake (Spleen [19]): Not Active
- Drug uptake (Brain [20]): Active
- Drug uptake (Spleen [21]): Not Active
- Ki (Cannabinoid receptor 2 [2]): 2.5 nM
- Drug uptake (Spleen [22]): Not Active
- Drug uptake (Small intestine): Active
- remaining at 5 min [23]: 51%
- Drug uptake (Brain [24]): Not Active

SMILES: CCC(CC)(NC(=O)c1ccc(N2CC(F)(F)C2)c(OCC2CC2)n1)C(=O)NCCF
- Ki (Cannabinoid receptor 2 [1]): 403 nM
- EC50 (Cannabinoid receptor 1): > 10000 nM
- Ki (Cannabinoid receptor 2 [2]): 774 nM
- EC50 (Cannabinoid receptor 2 [3]): 27 nM
